Assay results gathered from unrelated publications.
Each line is one published result; the experiments were not run side by side. pIC50: −log10 of the molar value. Converted amounts (≈) assume the structure as drawn.
Organism: Mycobacterium tuberculosis

| Compound | assay | test system | conditions | endpoint | result |
| --- | --- | --- | --- | --- | --- |
| CO[C@H]1/C=C/O[C@@]2(C)Oc3c(C)c(O)c4c(O)c(c(/C=N/N5CCN(C)CC5)c(O)c4c3C2=O)NC(=O)/C(C)=C\C=C\[C@H](C)[C@H](O)[C@@H](C)[C@@H](O)[C@@H](C)[C@H](OC(C)=O)[C@@H]1C | microbial growth | H37RV | 12.5 µg/mL | inhibition | 97% |
| CN(CC[C@H](N)CC(=O)N[C@H]1C=C[C@H](n2ccc(N)nc2=O)O[C@@H]1C(=O)O)C(=N)N | microbial growth | H37RA |  | pIC50 | 4.72 |
| O=[N+]([O-])c1cn(Cc2cccc(Cn3cnc([N+](=O)[O-])c3)n2)cn1 | microbial killing | H37RV | 21 days | MBC | > 200 µM |
| NNC(=O)c1ccncc1 | microbial killing | H37RV | 7 days | MBC | 30.7 µg/mL |
| O=C(C[n+]1cn(Cc2cccc(Cn3c[n+](CC(=O)c4ccccc4)c4ccccc43)n2)c2ccccc21)c1ccccc1 | microbial killing | H37RV | 21 days | MBC | 100 µM |
| [H]/N=C(/N)N[C@H]1[C@H](O)[C@@H](O)[C@H](O[C@@H]2O[C@@H](C)[C@](O)(C=O)[C@H]2O[C@@H]2O[C@@H](CO)[C@H](O)[C@@H](O)[C@@H]2NC)[C@@H](N/C(N)=N\[H])[C@@H]1O | microbial growth | H37RV |  | IC90 | 0.28 µM |
| Cc1ccc(NC(=O)c2cc(N3CCNCC3)cc(C(F)(F)F)c2)cc1Nc1nccn1-c1cc(NC2CC2)ncn1 | microbial killing | H37RV | 5 days | MBC | 2.5 to 5 µM |
| COc1nc2ccc(Br)cc2cc1[C@@H](c1ccccc1)[C@@](O)(CCN(C)C)c1cccc2ccccc12 | microbial growth | H37RV |  | MIC90 | 0.05 µM (≈ 0.0278 µg/mL) |
| Cc1cn(-c2cc(C(=O)Nc3ccc(C)c(Nc4nccn4-c4cc(NC5CC5)ncn4)c3)cc(C(F)(F)F)c2)cn1 | microbial growth | H37RV |  | MIC50 | 0.65 µM (≈ 0.373 µg/mL) |
| O=C(O)c1nccnc1NC(=O)c1cccc2ccccc12 | microbial growth | ATCC27294 H37RV |  | MIC50 | 1000 µM (≈ 293 µg/mL) |
| O=[N+]([O-])c1ccc(/C=N/Nc2nc(Nc3ccccc3)nc(N3CCOCC3)n2)o1 | microbial killing |  |  | MBC | 1.6 µM |
| CCCCCCC#Cc1cncc(-c2nnc(SCc3ccc([N+](=O)[O-])cc3)n2C)c1 | microbial growth |  |  | pIC50 | 5.89 |
| CCOC(=O)c1c(NC(=O)c2c(F)c(F)c(F)c(F)c2F)sc2c1CCN(CC)C2 | microbial growth | H37RV |  | MIC90 | 0.23 µM (≈ 0.103 µg/mL) |
| CCCCCCC#Cc1cncc(-c2nnc(SCc3ccc([N+](=O)[O-])o3)n2C)c1 | microbial growth | ERDMAN |  | IC90 | 0.24 µM |
| Cc1cc(C)nc(-n2nc(C)cc2NC(=O)c2ccc3c(c2)OCO3)n1 | microbial growth | H37RV |  | MIC50 | > 20 µM |
| CCCCCCC#Cc1cncc(-c2nnc(SCc3ccc(C#N)cc3)n2C)c1 | microbial growth |  |  | pIC50 | 5.64 |
| O=[N+]([O-])c1cc2cc3ccc4oc([N+](=O)[O-])cc4c3cc2o1 | microbial killing, resazurin | H37RV |  | MBC | 0.5 µg/mL |
| CCCCCCC#Cc1cncc(-c2nnc(SCc3ccc(Cl)c(F)c3)n2C)c1 | microbial growth | ERDMAN |  | IC90 | 13 µM |
| CNc1cc(-n2nc(C(=O)NCCN3C(C)CCCC3C)cc2Nc2cc(NC(=O)c3cncc(C(C)(C)C)c3)ccc2C)ncn1 (centres unmarked) | microbial growth | H37RV |  | MIC50 | 0.11 µM (≈ 0.0703 µg/mL) |
| CCc1nc2ccc(Cl)cn2c1C(=O)NCc1ccc(N2CCC(c3ccc(OC(F)(F)F)cc3)CC2)cc1 | microbial growth | ERDMAN |  | pIC50 | 8.51 |
| CC[C@@H](CO)NCCN[C@@H](CC)CO | microbial growth | H37RV |  | IC90 | 4.61 µM |
| CCCCCCC#Cc1cncc(-c2nnc(SCc3cc([N+](=O)[O-])cc([N+](=O)[O-])c3)n2C)c1 | microbial growth | ERDMAN |  | IC90 | 0.44 µM |
| O=[N+]([O-])c1ccc(/C(O)=C/C(=S)S)cc1 | microbial killing | ATCC27294 H37RV |  | MBC | 31.2 µg/mL |
